High-throughput results from PubChem BioAssay.
PfG6PD inh – PfG6PD enzyme inhibitors, primary screen, biochemical, fluorescence intensity, uHTS; glucose-6-phosphate dehydrogenase-6-phosphogluconolactonase (Plasmodium falciparum 3D7); PfGluPho enzyme, NADPH resazurin-diaphorase fluorescence; inhibition, % at 20 µM; hit rate 0.78% among 350,000;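 active = inhibition reaching at least a set limit at 20 µM in the primary screen, cut at about 59% in these data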;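 also: 0% = DMSO wells with substrate and 100% = DMSO wells lacking glucose-6-phosphate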
Diaph act CS – compounds boosting diaphorase resazurin reduction – biochemical, uHTS, resorufin fluorescence, counter-screen for diaphorase-coupled primary assays, primary screen. Diaphorase/resazurin coupled assay, 16 min; stronger effect = higher value; 1 = vehicle wells, 0 = NADH-free wells. activation factor at 20 µM. hit rate 0.005% among 190,000. AID 1229, 2008;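 active = diaphorase activity raised at least twofold by the compound at 20 µM; inactive = activation factor below 2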
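Measured by – red resorufin fluorescence at 544/590 nm excitation/emission · Test system – Clostridium kluyveri diaphorase, purified enzyme · Incubation – reaction time 16 min, room temperature · Buffer or medium – 50 mM HEPES pH 7.4 with 4.542 mM MgCl2, 0.005% Tween 20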
HKDC1 inh – HKDC1 hexokinase inhibitors, primary screen, biochemical, fluorescence, uHTS | Q2TB90 | recombinant HKDC1, G6PDH/diaphorase resazurin coupled fluorescence | inhibition, % at 20 µM | hit rate 0.16% among 340,000 | AID 493160, 2011;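 active = inhibition above about 35% when tested at 20 µM, limit read from the data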;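 also: plate controls were DMSO wells with enzyme for no effect and DMSO wells lacking enzyme for full effect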
Target sequence (Q2TB90 whole entry, looked up): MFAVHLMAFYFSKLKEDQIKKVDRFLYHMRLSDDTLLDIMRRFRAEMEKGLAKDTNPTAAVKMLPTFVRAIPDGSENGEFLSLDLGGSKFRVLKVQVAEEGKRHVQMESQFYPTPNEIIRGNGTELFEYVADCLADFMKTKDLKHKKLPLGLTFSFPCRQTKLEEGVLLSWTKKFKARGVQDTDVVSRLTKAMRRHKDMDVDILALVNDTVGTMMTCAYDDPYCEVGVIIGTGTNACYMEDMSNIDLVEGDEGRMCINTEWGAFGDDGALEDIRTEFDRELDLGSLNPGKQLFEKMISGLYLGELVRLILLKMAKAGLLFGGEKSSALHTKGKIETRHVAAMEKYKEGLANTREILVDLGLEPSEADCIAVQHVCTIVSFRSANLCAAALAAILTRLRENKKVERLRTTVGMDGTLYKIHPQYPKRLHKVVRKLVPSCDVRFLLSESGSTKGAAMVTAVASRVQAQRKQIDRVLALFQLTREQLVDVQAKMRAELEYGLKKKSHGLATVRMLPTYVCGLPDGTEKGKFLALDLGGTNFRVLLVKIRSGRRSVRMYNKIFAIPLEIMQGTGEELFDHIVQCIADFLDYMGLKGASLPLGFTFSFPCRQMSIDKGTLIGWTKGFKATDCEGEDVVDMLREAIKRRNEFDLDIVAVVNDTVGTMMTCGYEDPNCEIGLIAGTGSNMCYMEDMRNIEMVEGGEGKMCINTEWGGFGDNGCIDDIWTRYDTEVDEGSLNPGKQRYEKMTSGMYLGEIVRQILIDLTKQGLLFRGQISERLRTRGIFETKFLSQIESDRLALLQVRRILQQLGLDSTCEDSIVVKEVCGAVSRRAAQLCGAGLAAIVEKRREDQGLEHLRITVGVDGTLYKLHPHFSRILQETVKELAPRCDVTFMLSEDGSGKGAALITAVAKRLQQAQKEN
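System: Recombinant HKDC1 hexokinase | Amount: HKDC1 at 5 µg/mL | Reagent: Glucose with 1 mM ATP | Doses: Single 20 µM dose | Incubation: Reaction time 90 min, room temperature, protected from light | Signal: Coupled resazurin fluorescence, excitation 525 nm, emission 613 nm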
Tb hexokinase – Trypanosoma brucei hexokinase 1 inhibitors, primary screen, biochemical, G6PDH-coupled NADH absorbance, MLSCN library; hexokinase 1 [Trypanosoma brucei]; recombinant TbHK1, G6PDH-coupled NADH A340; inhibition, % at 10 µM; hit rate 0.11% among 220,000; AID 1430, 2008;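 active = inhibition of 50% or more in the single-dose primary screen; inactive = inhibition below 50%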
G6PDH counter – L. mesenteroides G6PDH inhibitors, counter-screen for G6PDH-coupled screening assays, biochemical, Leuconostoc mesenteroides enzyme | glucose-6-phosphate dehydrogenase [Leuconostoc mesenteroides] | Purified L. mesenteroides G6PDH, diaphorase/resazurin coupled fluorescence, 45 min | inhibition, % at 5 µM | hit rate 0.12% among 200,000 | AID 1020, 2008; in the data active = inhibition above about 50%
Diaph inh CS – diaphorase inhibitors and chemical oxidizers, primary screen, counter-screen for diaphorase-coupled primary assays, biochemical, uHTS, resorufin fluorescence | diaphorase resazurin-to-resorufin fluorescence, NADH, 16 min; bacterial (C. kluyveri) enzyme, not human | inhibition, % at 20 µM | hit rate 0.69% among 190,000 | AID 1217, 2008;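 active = primary screen inhibition at 20 µM above a set limit, cut at about 50% in these data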;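 also: plate controls were DMSO with full reaction for no effect and wells lacking NADH for full effect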
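Detection: fluorescence of resorufin formed from resazurin, Ex 544/Em 590 nm; test system: Clostridium kluyveri diaphorase enzyme; amount: 0.14 U/mL diaphorase, enzyme working solution; times: 16-min room-temperature incubation before reading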
* hit, by the source's call; . = no result shown. Hits are enriched below; roughly 1.3% of the tested compounds scored in any of these assays.

SMILES	PfG6PD inh	Diaph act CS	HKDC1 inh	Tb hexokinase	G6PDH counter	Diaph inh CS
O=C(COc1ccc(Cl)cc1Cl)NC(=S)Nc1ccccc1C(=O)O	.	0.5	.	3	8	53*
CCc1cc(C(=O)N(Cc2ccccc2)c2c(N)n(CCOC)c(=O)[nH]c2=O)sc1C	-12	.	1	.	.	.
O=c1c2c([N+](=O)[O-])cc([N+](=O)[O-])cc2sn1Cc1ccccc1	124*	.	3	.	.	.
CCc1ccc2[nH]c(=O)c(C(c3nnnn3CC3CCCO3)N3CCCc4ccccc43)cc2c1 (stereo not given)	15	0.3	3	-9	19	68*
CC1=NS(=O)(=O)NC(C)(C)C1	2	.	-6	.	.	.
CCCCCCCCCCCCCCCC(O)C[N+](C)(C)CCO (stereo not given)	-5	.	0	.	.	.
O=C1C2C3C=CC(C3)C2C(=O)N1CNc1ccc(O)cc1 (stereo not given)	.	0.4	.	.	42	64*
O=C1/C(=C\c2ccco2)SC(=S)N1C1CCS(=O)(=O)C1 (stereo not given)	34	.	1	-19	.	.
COCCOC(=O)C1=C(C)NC(=O)NC1c1c(F)cccc1Cl (stereo not given)	-8	0.9	-3	-6	6	10
S=c1[nH]nc(-c2ccc3ccccc3n2)n1-c1ccc(Cl)cc1	36	0.8	7	-7	-5	15
COc1ccc(-n2nnc3c(SC(C(C)=O)C(=O)N(C)C)ncnc32)cc1 (stereo not given)	64*	.	-3	.	.	.
COc1ccc(NC(=O)CC2Nc3cccc4cccc(c34)NC2=O)cc1 (stereo not given)	26	0.2	24	-13	23	75*
Oc1ccc(CN2CCCc3ccccc32)c2cccnc12	19	0.2	-12	12	-14	77*
Nc1cc2nsnc2cc1Br	99*	0.6	-4	20	58*	41
O=C(NCCCn1cccn1)c1cc(COc2ccccc2)on1	-6	.	.	.	.	.
S=c1nc(-c2ccccc2)[nH]c2ccccc12	13	0.3	-6	-11	-1	66*
CCS(=O)CC(=O)Nc1c(-c2ccccc2)oc2ccccc2c1=O (stereo not given)	-18	.	-6	-5	.	.
Cc1ccc(S(=O)(=O)N2CCOCC2)cc1NC(=O)CSc1nnc(COc2ccccc2F)n1N	-4	.	-1	.	.	.
CCOC(=O)N1CCN(Cc2cc(Cl)c3cccnc3c2O)CC1	-2	0.4	-6	-13	41	61*
O=c1c2ccccc2sc2ccc(C#CC3(O)CCCCC3)cc12	46	.	7	.	.	.
CC1(c2ccccc2)C(C#N)C(=O)NC(=O)C1C#N (stereo not given)	-23	.	2	.	.	.
CCOC(=O)C1CCN(Cc2ccc(O)c3ncccc23)CC1	4	0.3	-7	2	50*	73*
COc1ccc(NC(=O)c2cc3cccc(OC)c3oc2=Nc2ccc(C(=O)O)cc2)cc1OC	-4	0.2	16	-18	-2	78*
CC(=O)N1C(=S)NC(=O)/C1=C1/C(=O)N(CC(=O)Nc2cccc(C)c2)c2ccccc21	-7	0.3	8	-3	3	67*
CCCc1cc(-c2nc(N)ncc2-c2csc(C)n2)c(O)cc1OC	-15	0.8	4	-13	1	17
SMILES	PfG6PD inh	Diaph act CS	HKDC1 inh	Tb hexokinase	G6PDH counter	Diaph inh CS
COC(=O)c1ccc(OC)c(CN2CCCN(Cc3cc(C)ccc3C)S2(=O)=O)c1	9	.	0	.	.	.
O=C(COC(=O)c1cc(=O)[nH]c2ccccc12)Nc1nc(-c2ccc(F)cc2)cs1	-5	.	-3	.	.	.
NC(=S)n1[nH]c(-c2ccc([N+](=O)[O-])cc2)c(N=Nc2cccc([N+](=O)[O-])c2)c1=O	29	0.2	-5	6	0	79*
CCOC(=O)c1c(C)[nH]c(C2=NNC(=Nc3cccc(Cl)c3)SC2)c1C	.	0.8	.	-11	4	17
CCOC(=O)c1ccc(NC(=O)COC(=O)Cc2csc(-c3ccccc3)n2)cc1	3	0.8	15	-4	-21	19
Cc1cc(C)n2c(SC/C(O)=C(\C#N)c3nc4ccccc4[nH]3)nnc2n1	-9	0.5	10	-29	22	53*
C/C(CC(=O)N1CCN(C=O)CC1)=N\NC(=O)c1cc2ccccc2cc1O	58	0.1	23	31	3	88*
Cc1ccc(C)c(S(=O)(=O)N2CCN(C(=O)CN3C(=O)NC(C)(C)C3=O)CC2)c1	-4	.	-8	.	.	.
N#Cc1c(N)sc(=S)c2c1CCN(Cc1ccccc1)C2	.	0.2	.	.	-45	82*
CSCCC(=O)N1CCCC(N2CCN(c3cccc(C(F)(F)F)c3)CC2)C1 (stereo not given)	-14	.	-7	.	.	.
O=C(O)c1ccccc1N=Nc1c(O)[nH]c2ccc([N+](=O)[O-])cc12	-9	.	37*	.	.	.
N#Cc1c(N2CCCC(O)C2)nc(N)c2c(N)nc3c(c12)CC(=O)N3C12CC3CC(CC(C3)C1)C2 (stereo not given)	-3	0.4	27	-10	50	55*
CC(=O)c1cccc(NC(=O)C(=O)Nc2cccc3ccccc23)c1	-9	0.9	-2	2	6	6
C#CCOCCOCCOCCNc1nc(N2CCN(C(=O)CCCCCCCCCCNC(=O)Cn3cc(CCCCCN)nn3)CC2)nc(N2CCN(C(=O)CCCCCCCCCCNC(=O)Cn3cc(CCCCCN)nn3)CC2)n1	77*	.	-9	.	.	.
CCN1CCc2c(C#N)c(N3CCCCC3)nc(NCc3ccccc3)c2C1	14	0.8	9	-9	-39	20
O=C(CC(C(=O)O)c1c[nH]c2ccccc12)c1ccccc1 (stereo not given)	-18	0.2	-1	-2	6	78*
Nc1ccc2[nH]ncc2c1	10	0.4	6	-7	45	58*
N=C1/C(=C\c2ccc(SCc3ccco3)o2)C(=O)N=C2SC=NN12	17	0.5	14	-3	10	54*
CC(CCC(C)C(C)(C)C)[C@@H]1CC[C@H]2C3C[C@H](OS(O)(=S)=S)[C@H]4C[C@H](OS(O)(=S)=S)[C@@H](OS(O)(=S)=S)C[C@]4(C)[C@H]3CC[C@]12C (stereo not given in full) (tested in a mixture with another compound)	-54	.	81*	.	.	.
